The results in this text go back to ChEMBL document CHEMBL2390890, “Optimization of a novel potent and selective bacterial DNA helicase inhibitor scaffold from a high throughput screening hit” (Bioorg Med Chem Lett, 2013).

Active and inactive are the calls of the source. The calls are words filed in the database; no cut-off is given here.

Data set [1] in a line: Inhibition of Bacillus anthracis replicative DNA helicase using Hel-5'FAM:Hel-3'BHQ as substrate assessed as DNA duplex strand unwinding by FRET assay.
Data set [2] deals with HeLa. The data set can be described thus: Cytotoxicity against human HeLa cells by MTT assay in presence of serum free media. The format is cell-based.
The nature of data set [3]: Inhibition of Staphylococcus aureus replicative DNA helicase using Hel-5'FAM:Hel-3'BHQ as substrate assessed as DNA duplex strand unwinding by FRET assay.
Data set [4] deals with Staphylococcus aureus. The data set can be described thus: Inhibition of Staphylococcus aureus single-strand DNA-stimulated replicative DNA helicase ATPase activity assessed as release of inorganic phosphate at 50 uM after 30 mins by malachite green assay.
Data set [5] in a line: (§1) Competitive inhibition of Staphylococcus aureus replicative DNA helicase using DNA as substrate by Dixon plot analysis. The procedure, abridged: (§2)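 FRET-based strand-unwinding assay with S. aureus replicative DNA helicase. An inhibitor dilution series was run at several oligonucleotide (DNA substrate) concentrations, the lowest being 3 nM. IC50 at each level came from 4-parameter curve fitting. Ki and the inhibition mode were derived from a Dixon plot of the DNA-variation data.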

A short description of data set [6]: (§3) Non-competitive inhibition of Staphylococcus aureus replicative DNA helicase using ATP as substrate. Summed up:
(§4)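 S. aureus replicative DNA helicase was tested in a FRET-based unwinding assay. An inhibitor dilution series was run across several ATP concentrations. IC50 at each ATP level came from 4-parameter curve fitting, and the mode of inhibition was assigned from how IC50 shifted with ATP concentration.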

The subject of data set [7] is Bacillus anthracis. The data set can be described thus: Antibacterial activity against Bacillus anthracis Sterne assessed as inhibition of incorporation of radiolabeled precursors into DNA. The format is functional, organism-based.
The test system of data set [8] is Staphylococcus aureus. The data set is described as §1. Summed up:
as §2

The subject of data set [9] is Staphylococcus aureus. The description is as §3. The procedure, abridged:
as §4

A short description of data set [10]: Selectivity index, ratio of CC50 for human HeLa cells to IC50 for Staphylococcus aureus replicative DNA helicase. The format is functional.

Take `CSc1nc2ccc3nc(NC(=O)c4cccc(Cl)c4)sc3c2s1`: the IC50 in [1] worked out at 5.3 µM.

For the compound `CCCNc1nc2ccc3nc(NC(=O)c4cccc(OC)c4)sc3c2s1`, the CC50 in data set [2] is below 0.08 µM. In addition, the results for the IC50 in data set [3] and in [1] were 1.3 µM and 1.1 µM, respectively.

For `CSc1nc2ccc3nc(NC(=O)C4CC4)sc3c2s1`, in [1], the IC50 is above 100 µM.

With `CCN(CC)S(=O)(=O)c1ccc(C(=O)Nc2nc3ccc4nc(SC)sc4c3s2)cc1`, the IC50 in data set [1] is above 100 µM.

Consider `CSc1nc2ccc3nc(NC(=O)c4ccccc4C)sc3c2s1`, for which, in data set [1], the IC50 amounted to 6.6 µM.

Consider `COc1cccc(C(=O)Nc2nc3ccc4nc(NCCO)sc4c3s2)c1`, for which the CC50 in data set [2] is above 100 µM. In addition, the figures for the IC50 in [3] and in [1] were 4.2 µM and 2.2 µM, respectively.

In the case of `CSc1nc2ccc3nc(NC(=O)c4ccc(C(C)(C)C)cc4)sc3c2s1`, in data set [1], the IC50 is above 100 µM.

For `CSc1nc2ccc3nc(NC(=O)c4cccc(F)c4)sc3c2s1`, the IC50 in [1] was found to be 3.3 µM.

Consider `CSc1nc2ccc3nc(NC(=O)c4ccc(N(C)C)cc4)sc3c2s1`, for which, in data set [1], the IC50 worked out at 2.4 µM.

With `COc1cc(C(=O)Nc2nc3ccc4nc(NCCN(C)C)sc4c3s2)cc(OC)c1OC`, in data set [2], the CC50 was below 0.78 µM. The IC50 in [3] and in data set [1] was 0.2 µM each time.

Regarding `CSc1nc2ccc3nc(NC(=O)c4ccccc4Cl)sc3c2s1`, the IC50 in [1] is above 100 µM.

Take `CSc1nc2ccc3nc(NC(=O)c4ccccc4Oc4ccccc4)sc3c2s1`: the IC50 in data set [1] was above 100 µM.

With `CSc1nc2ccc3nc(NC(=O)c4cnccn4)sc3c2s1`, in data set [1], the IC50 turned out to be 28 µM.

Consider `COc1cccc(C(=O)Nc2nc3ccc4nc(NCCN(C)C)sc4c3s2)c1`, for which the IC50 in data set [3] and in data set [1] was 1 µM throughout.

For `CCOc1ccc(C(=O)Nc2nc3ccc4nc(SC)sc4c3s2)cc1`, the IC50 in [1] is 6.9 µM.

For `CSc1nc2ccc3nc(NC(=O)c4ccc(C)cc4)sc3c2s1`, the IC50 in data set [1] turned out to be 7.6 µM.

`COc1ccc(C(=O)Nc2nc3ccc4nc(SC)sc4c3s2)c(OC)c1`: in data set [1], the half-maximal inhibitory concentration (IC50) is above 100 µM.

With `CNc1nc2ccc3nc(NC(=O)c4cccc(OC)c4)sc3c2s1`, in [2], the CC50 was above 100 µM. Also, the IC50 was 2.2 µM in data set [3], 0.5 µM in data set [1] and 2 µM in data set [6]. The inhibition entry in [4] is “inactive”. The compound further had an inhibition constant Ki in data set [5] of 2 µM.

For the compound `COc1ccc(C(=O)Nc2nc3ccc4nc(SC)sc4c3s2)cc1`, the IC50 in data set [1] was found to be 2.2 µM.

Take `CSc1nc2ccc3nc(NC(=O)CN4C(=O)CCC4=O)sc3c2s1`: the IC50 in [1] is above 100 µM.

For `CCN(CC)c1ccc(C(=O)Nc2nc3ccc4nc(SC)sc4c3s2)cc1`, the IC50 in data set [1] is above 100 µM.

In the case of `COc1cccc(C(=O)Nc2nc3ccc4nc(NCC(C)C)sc4c3s2)c1`, in data set [2], the CC50 amounted to 44 µM. Further, the half-maximal inhibitory concentration (IC50) in data set [3] turned out to be 9 µM; in data set [1], 13 µM.

With `COc1cc(C(=O)Nc2nc3ccc4nc(NCCO)sc4c3s2)cc(OC)c1OC`, the CC50 in data set [2] was above 100 µM. Also, the IC50 in [3] came to 0.3 µM; in data set [1], 0.2 µM; in data set [7] it was 17 µM. For the same compound, the inhibition result in data set [8] and in [9] was “Active” throughout.

Regarding `COc1cc(/C=N/c2nc3ccc4nc(SC)sc4c3s2)cc(OC)c1OC`, in data set [3], the IC50 is above 100 µM.

With `CSc1nc2ccc3nc(NC(=O)c4ccc(Oc5ccccc5)cc4)sc3c2s1`, in data set [1], the IC50 is above 100 µM.

With `CSc1nc2ccc3nc(NC(=O)c4ccc(OC(C)C)cc4)sc3c2s1`, the IC50 in data set [1] was above 100 µM.

In the case of `CSc1nc2ccc3nc(NC(=O)c4ccc(C#N)cc4)sc3c2s1`, the IC50 in [1] is 11 µM.

Turning to `CSc1nc2ccc3nc(NC(=O)c4ccccc4Br)sc3c2s1`, the IC50 in data set [1] is above 100 µM.

As to `COc1cc(C(=O)Nc2nc3ccc4nc(NCCN5CCOCC5)sc4c3s2)cc(OC)c1OC`, the CC50 in data set [2] was found to be 5.7 µM. The IC50 in data set [3] and in data set [1] was 0.2 µM throughout.

On to `COc1cc(C(=O)Nc2nc3ccc4nc(N5CCN(C)CC5)sc4c3s2)cc(OC)c1OC`, for which, in data set [2], the CC50 came out at 2.8 µM. Further, the IC50 in data set [3] came out at 0.2 µM; in data set [1] it was 0.2 µM; in data set [7], 10 µM.

`CSc1nc2ccc3nc(NC(=O)c4ccc(Cl)cc4)sc3c2s1`: in data set [1], the IC50 came out at 5 µM.

`COc1c(C(=O)Nc2nc3ccc4nc(SC)sc4c3s2)cnn1C`: the IC50 in data set [1] is above 100 µM.

With `CSc1nc2ccc3nc(NC(=O)c4cccc(N(C)C)c4)sc3c2s1`, in data set [1], the half-inhibitory concentration (IC50) was 36 µM.

Take `COc1cc(CNc2nc3ccc4nc(SC)sc4c3s2)cc(OC)c1OC`: the IC50 in data set [3] was above 100 µM.

Consider `CSc1nc2ccc3nc(NC(=O)c4cccc(Br)c4)sc3c2s1`, for which the IC50 in [1] is 2.3 µM.

Regarding `CSc1nc2ccc3nc(NC(=O)c4ccccc4F)sc3c2s1`, the IC50 in data set [1] was 50 µM.

As to `COC(=O)c1ccc(C(=O)Nc2nc3ccc4nc(SC)sc4c3s2)cc1`, in data set [1], the IC50 came to 3.7 µM.

Consider `COc1ccc(C(=O)Nc2nc3ccc4nc(SC)sc4c3s2)cc1OC`, for which, in [1], the IC50 was 2.1 µM.

With `CSc1nc2ccc3nc(NC(=O)CCc4ccccc4)sc3c2s1`, the IC50 in [1] is above 100 µM.

For the compound `COc1cc2ccccc2cc1C(=O)Nc1nc2ccc3nc(SC)sc3c2s1`, the IC50 in [1] is above 50 µM.

Turning to `CSc1nc2ccc3nc(NC(=O)COc4ccc(Cl)cc4Cl)sc3c2s1`, in [1], the IC50 was above 100 µM.

Turning to `COc1cccc(OC)c1C(=O)Nc1nc2ccc3nc(SC)sc3c2s1`, the IC50 in data set [1] is above 100 µM.

On to `CSc1nc2ccc3nc(NC(=O)c4cccs4)sc3c2s1`, for which the IC50 in data set [1] is 90 µM.

As to `COc1cccc(C(=O)Nc2nc3ccc4nc(SC)sc4c3s2)c1`, the CC50 in data set [2] was 12.4 µM. For the same compound, the IC50 in data set [3] is 6.6 µM; in data set [1], 12.5 µM.

As for `COc1cc(C(=O)Nc2nc3ccc4nc(SC)sc4c3s2)cc(OC)c1OC`, the CC50 in [2] was above 100 µM. In addition, the results for the IC50 in [3] and in [1] were 0.4 µM and 0.7 µM, respectively.

Consider `CSc1nc2ccc3nc(NC(=O)c4c(F)cccc4F)sc3c2s1`, for which the IC50 in data set [1] turned out to be 64.5 µM.

Turning to `COc1cccc(C(=O)Nc2nc3ccc4nc(NC5CCCCC5)sc4c3s2)c1`, the 50% inhibitory concentration (IC50) in data set [3] was above 100 µM; in data set [1], 90 µM.

Turning to `COc1cc(OC)cc(C(=O)Nc2nc3ccc4nc(SC)sc4c3s2)c1`, in data set [1], the IC50 worked out at 1.7 µM.

Turning to `CSc1nc2ccc3nc(NC(=O)Cc4ccccc4)sc3c2s1`, the 50% inhibitory concentration (IC50) in data set [1] turned out to be 47 µM.

`COc1cccc(C(=O)Nc2nc3ccc4nc(NC(C)C)sc4c3s2)c1`: the concentration for half-maximal inhibition (IC50) in data set [3] turned out to be 80 µM; in [1], 65 µM.

As to `CSc1nc2ccc3nc(NC(=O)c4cc(C)no4)sc3c2s1`, the half-inhibitory concentration (IC50) in data set [1] was above 50 µM.

For the compound `COc1cccc(C(=O)Nc2nc3ccc4nc(NCc5ccccc5)sc4c3s2)c1`, the values for the half-inhibitory concentration (IC50) in [3] and in data set [1] were above 100 µM and 75 µM, respectively.

On to `CSc1nc2ccc3nc(NC(=O)c4cccc(N5C(=O)CCC5=O)c4)sc3c2s1`, for which, in data set [2], the cytotoxic concentration (CC50) was above 100 µM. The IC50 in data set [3] amounted to 12 µM; in [1], 5 µM.

With `CSc1nc2ccc3nc(NC(=O)c4ccc(N5C(=O)CCC5=O)cc4)sc3c2s1`, the IC50 in data set [1] worked out at 1.3 µM.

Consider `COc1cccc(C(=O)Nc2nc3ccc4nc(N5CCOCC5)sc4c3s2)c1`, for which the CC50 in [2] was above 100 µM. In addition, the IC50 turned out to be 3 µM in data set [3] and 2.3 µM in data set [1].

Take `CSc1nc2ccc3nc(NC(=O)c4ccc5c(c4)OCCO5)sc3c2s1`: in [1], the IC50 was 3 µM.

Take `CSc1nc2ccc3nc(NC(=O)c4c(C)cnn4C)sc3c2s1`: the IC50 in data set [1] is above 50 µM.

For the compound `CSc1nc2ccc3nc(NC(=O)c4cccc([N+](=O)[O-])c4)sc3c2s1`, the IC50 in data set [1] is 2.8 µM.

As to `CNc1nc2ccc3nc(NC(=O)c4cc(OC)c(OC)c(OC)c4)sc3c2s1`, the CC50 in data set [2] was above 100 µM. For the same compound, the IC50 in data set [3] and in data set [1] was 0.2 µM each time. Besides, the inhibition result in data set [4] is “inactive”. Moreover, the “Ratio CC50/IC50” value in [10] is above 500. Besides, the inhibition result in [8] and in data set [9] was “Active” each time.

As to `COc1cccc(C(=O)Nc2nc3ccc4nc(NCCN5CCOCC5)sc4c3s2)c1`, the CC50 in data set [2] was 9.6 µM. For the same compound, the IC50 in data set [3] amounted to 2.2 µM; in [1] it was 0.5 µM.

For `CSc1nc2ccc3nc(NC(=O)c4ccco4)sc3c2s1`, in data set [1], the IC50 stood at 102 µM.

`CSc1nc2ccc3nc(NC(=O)c4ccc(C)c(C)c4)sc3c2s1`: the IC50 in [1] came to 3.2 µM.
